Data: paper PMC4544744 (Nature chemical biology, 2015)
“And” between values parts separate entries of the source, which are not always exact repeats. Equal values may be shown once.

Key:
[1] = molecular target: T1, Dcs1p WT (H268N) (Saccharomyces cerevisiae, UniProt Q06151, H268N); assay: Methyl NMR spectra, formation of asymmetric conformation; set-up: species or system S. cerevisiae
[2] = system: WT Dcs1p; assay: 31P NMR degradation; assay type: biochemical, S. cerevisiae
How it was run: (§1)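 Recombinant S. cerevisiae Dcs1p, expressed in E. coli BL21(DE3) codon plus and purified by Ni-NTA, TEV tag cleavage and size exclusion into 25 mM Hepes pH 8.0, 25 mM NaCl made in 100% D2O. 0.5 mM m7GpppG mixed with 50 nM enzyme at 27°C. Successive 31P spectra recorded over several hours, following substrate conversion to m7GMP and GDP.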

[3] = system: DcpS; details: cited from earlier work
[4] = molecular target: T1, Dcs1p WT (H268N); assay: NMR titration; set-up: species or system S. cerevisiae; details: Kd open site (second binding event), determined using NMR
How it was run: (§2)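 Deuterated, Ile/Met methyl-labelled Dcs1p (H268N), 0.25 mM dimer in D2O buffer pH 8.0 at 27°C. Methyl-TROSY spectra recorded during stepwise m7GpppG addition, up to 20 molar equivalents (5 mM). Peak positions and intensities from all titration points fitted simultaneously to a sequential two-site binding model. Kd given as mean ± s.d. from Monte Carlo simulations varying data within their errors.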

[5] = molecular target: T2, Dcs1p K126A (H268N) (Saccharomyces cerevisiae, UniProt Q06151, H268N/K126A); assay: NMR titration; set-up: species or system S. cerevisiae; details: Kd open site (second binding event), determined using NMR
How it was run: as §2

[6] = system: Dcs1p K126A; assay: Longitudinal exchange NMR, domain flipping motions; set-up: species or system S. cerevisiae
[7] = system: Dcs1p K126A; assay: 31P NMR degradation; assay type: biochemical, S. cerevisiae; details: high substrate excess
[8] = molecular target: T2, Dcs1p K126A (H268N); assay: ITC; assay type: binding, S. cerevisiae
How it was run: (§3)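 Recombinant yeast Dcs1p carrying H268N, full length or C-terminal domain, purified by Ni-NTA, TEV cleavage and size exclusion. ITC at 25°C: m7GpppG or m7GMP injected into 0.5 mM enzyme solution.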

[9] = molecular target: T1, Dcs1p WT (H268N); assay: Longitudinal exchange NMR, domain flipping motions; set-up: species or system S. cerevisiae
How it was run: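 Methyl-TROSY longitudinal exchange spectra recorded with m7GpppG at 1:1, 1:2.5, 1:5 and 1:20 molar ratios. Mixing times 3–1000 ms. Rates fitted from auto- and cross-peak intensities versus mixing time.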

[10] = system: Dcs1p Y94A; assay: 31P NMR degradation; assay type: biochemical, S. cerevisiae; details: Y94A enzyme; 31P NMR time series, 14 h
How it was run: as §1

[11] = molecular target: Dcs1p WT (H268N), full length (Saccharomyces cerevisiae, UniProt Q06151, H268N); assay: ITC; assay type: binding, S. cerevisiae
How it was run: as §3

T1 sequence (Q06151 whole entry H268N): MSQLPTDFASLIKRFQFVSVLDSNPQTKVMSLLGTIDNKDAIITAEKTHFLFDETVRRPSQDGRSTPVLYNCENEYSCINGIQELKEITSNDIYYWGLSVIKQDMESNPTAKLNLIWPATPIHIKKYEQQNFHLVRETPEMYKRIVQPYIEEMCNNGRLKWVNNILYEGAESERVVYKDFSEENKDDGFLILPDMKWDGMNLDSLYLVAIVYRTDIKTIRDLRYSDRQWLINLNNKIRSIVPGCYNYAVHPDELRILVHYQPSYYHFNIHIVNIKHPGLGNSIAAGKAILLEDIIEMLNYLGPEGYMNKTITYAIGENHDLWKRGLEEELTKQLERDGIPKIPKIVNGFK
Dcs1p WT (H268N), full length, sequence (Q06151 whole entry H268N): as above
T2 sequence (Q06151 whole entry K126A/H268N): as the sequence (Q06151 whole entry H268N) above, with K126A counted along it

Nc1nc2c(ncn2[C@@H]2O[C@H](COP(=O)(O)OP(=O)(O)OP(=O)(O)OC[C@H]3O[C@@H](n4cnc5c(=O)[nH]c(N)nc54)[C@H](O)[C@@H]3O)[C@@H](O)[C@H]2O)c(=O)[nH]1 [GpppG]
formation of asymmetric conformation [1]: observed no resonances corresponding to the asymmetric conformation | enzymatic turnover / hydrolysis ([2]; WT enzyme, 31P NMR time series, 14 h): did not detect enzymatic turnover

C[n+]1cn([C@@H]2O[C@H](COP(=O)(O)OP(=O)(O)O)[C@@H](O)[C@H]2O)c2nc(N)[nH]c(=O)c21 [m^7GDP, 7-methylguanosine diphosphate]
hydrolysis [3]: not hydrolysed efficiently

C[n+]1cn([C@@H]2O[C@H](COP(=O)([O-])OP(=O)(O)OP(=O)(O)OC[C@H]3O[C@@H](n4cnc5c(=O)[nH]c(N)nc54)[C@H](O)[C@@H]3O)[C@@H](O)[C@H]2O)c2nc(N)[nH]c(=O)c21 [m7GpppG]
Kd [4]: 105 µM | Kd [5]: 196 µM | Flipping rate ([6]; K126A (H268N), under high and low substrate excess): < 1 Hz under high and low substrate excess | domain flipping rate ([6]; K126A, substrate excess, based on detection limit of the experiment): less than 1 s^−1 | Turnover rate (kcat) [7]: 0.48 s^−1 under high substrate excess | Kd [8]: 240 nM | domain flipping (exchange) rate ([9]; 20-fold excess of substrate over dimeric enzyme, inactive H268N): 35.4 (± 4.8) s^−1 and 35.4 s^−1 | Flipping rate ([9]; low substrate excess): 8 Hz | Turnover rate (kcat) ([2]; high substrate excess, 0.5 mM substrate, 50 nM enzyme, 27°C): 0.27 s^−1 under high substrate excess | enzymatic turnover / hydrolysis [10]: did not detect enzymatic turnover

C[n+]1cn([C@@H]2O[C@H](COP(=O)([O-])O)[C@@H](O)[C@H]2O)c2nc(N)[nH]c(=O)c21 [m7GMP, m^7G monophosphate]
formation of asymmetric conformation [1]: preserves the asymmetric form of the complex | Kd ([11]; Kd (single-step binding, closed binding site), ITC, DcpS H268N): 1100 ± 600 nM | factor weaker interaction with closed binding site than the substrate ([11]; product vs substrate): 4 | interaction with the second, open binding site ([11]; using ITC and NMR): not able to detect an interaction
